Reference: ChEMBL document CHEMBL1137859, “Synthesis of C8-linked pyrrolo[2,1-c][1,4]benzodiazepine-benzimidazole conjugates with remarkable DNA-binding affinity” (2004)

Legend:
[1] = system: Calf thymus DNA; experiment: Thermal denaturation of calf thymus DNA at 0 h, incubation at 37 degree C; format: nucleic-acid assay; conditions: Bos taurus
Outline: (§1)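 CT-DNA (100 μM) with ligand 20 μM (PBD/DNA molar ratio 1:5) in aqueous sodium phosphate buffer (10 mM sodium phosphate + 1 mM EDTA, pH 7.00±0.01). Incubated at 37 °C for 0 h or 18 h, then thermal helix→coil melting followed. ΔTm taken relative to DNA alone (Tm mean of 20 separate determinations). ΔTm values ±0.05–0.1 °C.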

[2] = system: Calf thymus DNA; experiment: Thermal denaturation of calf thymus DNA at 18 h, incubation at 37 degree C; format: nucleic-acid assay; conditions: Bos taurus; outline: as §1
[3] = system: UACC-62; experiment: In vitro concentration required to produce 50% lethality against human melanoma UACC-62 cell line; format: functional; conditions: read-out: LC50 (the source's name)
[4] = system: MDA-MB-435; experiment: In vitro concentration required to produce 50% lethality against human breast MDA-MB-435 cell line; format: functional; conditions: read-out: LC50 (the source's name)
[5] = system: Malme-3M; experiment: In vitro concentration required to produce 50% lethality against human melanoma MALME-3M cell line; format: functional; conditions: read-out: LC50 (the source's name)
[6] = system: SK-MEL-2; experiment: In vitro concentration required to produce 50% lethality against human melanoma SK-MEL-2 cell line; format: functional; conditions: read-out: LC50 (the source's name)
[7] = system: SK-MEL-5; experiment: In vitro concentration required to produce 50% lethality against human melanoma SK-MEL-5 cell line; format: functional; conditions: read-out: LC50 (the source's name)
[8] = system: MDA-MB-231; experiment: In vitro concentration required to produce 50% lethality against human breast MDA-MB-231/ATCC cell line; format: functional; conditions: read-out: LC50 (the source's name)
[9] = system: EKVX; experiment: In vitro concentration required to produce 50% lethality against human non small cell lung EKVX cell line; format: functional; conditions: read-out: LC50 (the source's name)
[10] = system: HOP-62; experiment: In vitro concentration required to produce 50% lethality against human non small cell lung HOP-62 cell line; format: functional; conditions: read-out: LC50 (the source's name)
[11] = system: NCI-H226; experiment: In vitro concentration required to produce 50% lethality against human non small cell lung NCI-H226 cell line; format: functional; conditions: read-out: LC50 (the source's name)
[12] = system: NCI-H522; experiment: In vitro concentration required to produce 50% lethality against human non small cell lung NCI-H522 cell line; format: functional; conditions: read-out: LC50 (the source's name)
[13] = In vitro concentration required to produce 50% lethality against human CNS […] cell line; format: functional; conditions: read-out: LC50 (the source's name)
[14] = system: SF-539; experiment: In vitro concentration required to produce 50% lethality against human CNS SF-539 cell line; format: functional; conditions: read-out: LC50 (the source's name)
[15] = system: SNB-19; experiment: In vitro concentration required to produce 50% lethality against human CNS SNB-19 cell line; format: functional; conditions: read-out: LC50 (the source's name)
[16] = system: KM12; experiment: In vitro concentration required to produce 50% lethality against human colon KM12 cell line; format: functional; conditions: read-out: LC50 (the source's name)
[17] = system: 786-0; experiment: In vitro concentration required to produce 50% lethality against human renal 786-0 cell line; format: functional; conditions: read-out: LC50 (the source's name)
[18] = system: A498; experiment: In vitro concentration required to produce 50% lethality against human renal A-498 cell line; format: functional; conditions: read-out: LC50 (the source's name)
[19] = system: TK-10; experiment: In vitro concentration required to produce 50% lethality against human renal TK-10 cell line; format: functional; conditions: read-out: LC50 (the source's name)
[20] = system: M14; experiment: In vitro concentration required to produce 50% lethality against human melanoma M14 cell line; format: functional; conditions: read-out: LC50 (the source's name)
[21] = system: SN12C; experiment: In vitro concentration required to produce 50% lethality against human renal SN12C cell line; format: functional; conditions: read-out: LC50 (the source's name)
[22] = system: BT-549; experiment: In vitro concentration required to produce 50% lethality against human breast BT-549 cell line; format: functional; conditions: read-out: LC50 (the source's name)
[23] = system: PC-3; experiment: In vitro concentration required to produce 50% lethality against human prostate PC-3 cell line; format: functional; conditions: read-out: LC50 (the source's name)
[24] = system: RXF 393; experiment: In vitro concentration required to produce 50% lethality against human renal RXF 393 cell line; format: functional; conditions: read-out: LC50 (the source's name)
[25] = system: IGROV-1; experiment: In vitro concentration required to produce 50% lethality against human ovarian IGROVI cell line; format: functional; conditions: read-out: LC50 (the source's name)
[26] = system: OVCAR-3; experiment: In vitro concentration required to produce 50% lethality against human ovarian OVCAR-3 cell line; format: functional; conditions: read-out: LC50 (the source's name)
[27] = system: OVCAR-5; experiment: In vitro concentration required to produce 50% lethality against human ovarian OVCAR-5 cell line; format: functional; conditions: read-out: LC50 (the source's name)
[28] = In vitro concentration required to produce 50% lethality against human prostate DU-145 cell line; format: functional; conditions: read-out: LC50 (the source's name)
[29] = system: T47D; experiment: In vitro concentration required to produce 50% lethality against human breast T47D cell line; format: functional; conditions: read-out: LC50 (the source's name)
[30] = system: OVCAR-8; experiment: In vitro concentration required to produce 50% lethality against human ovarian OVCAR-8 cell line; format: functional; conditions: read-out: LC50 (the source's name)

SMILES: CN1CCN(c2ccc3[nH]c(-c4ccc(O)cc4)nc3c2)CC1
- ΔTm [1]: 2.9 °C
- ΔTm [2]: 2.9 °C

SMILES: COc1cc2c(cc1O)N=C[C@H]1CCCN1C2=O
- ΔTm [1]: 0.3 °C

SMILES: COc1cc2c(cc1OCCCCCOc1ccc(-c3nc4ccccc4[nH]3)cc1)N=C[C@@H]1CCCN1C2=O
- ΔTm [1]: 10.3 °C
- ΔTm [2]: 11 °C

SMILES: COc1cc2c(cc1OCCCCOc1ccc(-c3nc4cc(N5CCN(C)CC5)ccc4[nH]3)cc1)N=C[C@@H]1CCCN1C2=O
- ΔTm [1]: 15.5 °C
- ΔTm [2]: 15.5 °C

SMILES: COc1cc2c(cc1OCCCOc1ccc(-c3nc4ccc(N5CCN(C)CC5)cc4[nH]3)cc1)N=C[C@@H]1CCCN1C2=O
- ΔTm [1]: 16.6 °C
- ΔTm [2]: 22.5 °C
- CC50 [3]: 0.01 µM
- CC50 [4]: 0.01 µM
- CC50 [5]: 34.4 µM
- CC50 [6]: 0.01 µM
- CC50 [7]: 0.01 µM
- CC50 [8]: 13.5 µM
- CC50 [9]: 25.2 µM
- CC50 [10]: 17.4 µM
- CC50 [11]: 23.5 µM
- CC50 [12]: 0.01 µM
- CC50 [13]: 27.8 µM
- CC50 [14]: 0.01 µM
- CC50 [15]: 47.5 µM
- CC50 [16]: 45.2 µM
- CC50 [17]: 31.2 µM
- CC50 [18]: 0.01 µM
- CC50 [19]: 39.7 µM
- CC50 [20]: 0.01 µM
- CC50 [21]: 18.7 µM
- CC50 [22]: 12.6 µM
- CC50 [23]: 16.4 µM
- CC50 [24]: 0.01 µM
- CC50 [25]: 45.3 µM
- CC50 [26]: 34.6 µM
- CC50 [27]: 33.9 µM
- CC50 [28]: 33.7 µM
- CC50 [29]: 42.1 µM
- CC50 [30]: 21 µM

SMILES: COc1cc2c(cc1OCCCOc1ccc(-c3nc4ccccc4[nH]3)cc1)N=C[C@@H]1CCCN1C2=O
- ΔTm [1]: 11 °C
- ΔTm [2]: 11.4 °C

SMILES: COc1cc2c(cc1OCCCCCOc1ccc(-c3nc4cc(N5CCN(C)CC5)ccc4[nH]3)cc1)N=C[C@@H]1CCCN1C2=O
- ΔTm [1]: 22.4 °C
- ΔTm [2]: 22.6 °C

SMILES: COc1cc2c(cc1OCCCCOc1ccc(-c3nc4ccccc4[nH]3)cc1)N=C[C@@H]1CCCN1C2=O
- ΔTm [1]: 3.8 °C
- ΔTm [2]: 4 °C
